Assay: Toxicity liver stage against HepG2, at 10uM
Assay type: cell-based
Parameters: test concentration 10 uM, cell line HepG2-A16-CD81EGFP
Conditions: human, HepG2-A16-CD81EGFP cells; read-out: INHIBITION
Outline: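 Uninfected HepG2-A16-CD81EGFP cells, 3 × 10^3 per well, 1536-well, plated on prespotted compound at 10 μM final, parasite-free screening media added to match infected plates; puromycin 10 μM positive, DMSO 0.5% negative; run in parallel with 48 h PbLuc assay at 37 °C, 5% CO2; viability by CellTiter-Glo luminescence, normalized to controls.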

Row | Structure (SMILES) | cytotoxicity at 10 µM
1 | Cc1nn(C)c(Cl)c1C1CCCN1C(=O)c1cc(C2CC2)on1 (configuration not stated) | -13.3%
2 | Cc1ncsc1C(=O)NCc1cccs1 | -1.89%
3 | O=C(CC[C@@H]1CCCN2CCCC[C@H]12)NCCc1nc(O)cc(O)n1 | -0.392%
4 | CCn1cc(S(=O)(=O)N2CCC(C)CC2)c(C)n1 | 8.44%
5 | COc1ccc(CNC(=O)NCC(O)(c2cccs2)C2CC2)cc1 (configuration not stated) | 0.227%
6 | CC1CN(C)CCN1C(=O)c1cnn(-c2ccc(Cl)cc2)c1 (configuration not stated) | -22.7%
7 | Cc1cccc(CN(Cc2nc3c(cnn3C)c(=O)[nH]2)C2CC2)c1 | 0.914%
8 | COC(=O)N1CCCC(NC(=O)NCc2nc(C)cs2)C1 (configuration not stated) | 7.25%
9 | Cc1cc(CNC(=O)CN2CCN(C(=O)OC(C)(C)C)CC2)ccc1F | -11.2%
10 | CCn1cc(NC(=O)NCC(O)COc2cccc(F)c2)cn1 (configuration not stated) | -2.86%
11 | Cc1nc(COC[C@@]23CCC[C@@H]2CN(Cc2nccs2)C3)cs1 | 12.9%
12 | C[C@H]1C[C@H]2CN(C(=O)CC3CC3)CC[C@H]2O1 | -67.8%
13 | CN(C)C(=O)N1CCc2c(nnn2C)C1COCC1CC1 (configuration not stated) | 12.6%
14 | Cc1ncc2c(c1C(=O)O)CCN(c1ncc(F)cn1)C2 | -2.19%
15 | COc1ccc(Cn2c(Cc3c(C)n[nH]c3C)n[nH]c2=O)cc1 | -142%
16 | COc1ccc(C2CCCN2c2cnccn2)c(OC)c1 (configuration not stated) | 3.72%
17 | CCn1nc(C)c(NC(=O)CN2CCC(c3ccccc3Cl)C2)c1C (configuration not stated) | -7.58%
18 | CN(Cc1ccc(-n2cccn2)cc1)CC1CCCN1c1cccnn1 (configuration not stated) | -3.98%
19 | O=C(c1ccc(C2CCCO2)s1)N1Cc2ccccc2C1 (configuration not stated) | -13.4%
20 | CC(C)c1nnc(CN2CCc3ccc(S(N)(=O)=O)cc32)o1 | 3.2%
21 | Cc1ncc2c(n1)CN(CC(=O)Nc1c(C)nn(C)c1C)CC2 | -11.1%

Row | Structure (SMILES) | cytotoxicity at 10 µM
22 | O=C(c1ccco1)N1CC[C@H]2C[C@@H](c3nccs3)O[C@@H]2C1 | 0.428%
23 | CC(=O)NCCNC(=O)Nc1cccc(Cl)c1SC(F)F | -13.1%
24 | COc1ccc(C(=O)NCCNC(=O)c2scnc2Cl)cc1 | -16.8%
25 | COC(=O)CCCn1ccnc1C(C)c1ccccc1 (configuration not stated) | -6.73%
26 | O=C(NCCc1cccc(Cl)c1)C1CCOCC1 | -8.47%
27 | Cc1ccc(CN2CC3(CCN(C(=O)c4cscn4)C3)C2)s1 | -10.3%
28 | O=C(NC1CC1)N1CC[C@H](OCC2CC2)[C@@H]1Cc1cccnc1 | 1.36%
29 | CCOC(=O)C1CCCCN1Cc1c[nH]nc1-c1cc2ccccc2o1 (configuration not stated) | 4.8%
30 | N#Cc1cccc(N2CC3(CCN(C(=O)c4ccncc4)C3)CC2=O)c1 (configuration not stated) | -1.75%
31 | CC(=O)NC[C@H]1COCc2nc3c(C)cccc3n21 | 8.65%
32 | Cn1ccc(C(=O)NCc2ccccc2CN2CCCCC2)cc1=O | -2.51%
33 | Cn1cc(C2(C)CN(Cc3ccc(O)c(Cl)c3)CCO2)cn1 (configuration not stated) | -4.12%
34 | CC(C)(C)c1ncc(C(=O)NCc2ccccc2CN2CCCC2)s1 | -8.98%
35 | CN(CCO)Cc1nnc(C2CCN(C(=O)c3cccnc3)CC2)n1C | 11.4%
36 | COc1cccc2c1OCC(NC(=O)NC1CCN(C3CC3)CC1)C2 (configuration not stated) | -10.7%
37 | Cn1ccc(C(=O)N2CCc3[nH]nc(Nc4ccccc4)c3C2)n1 | 5.21%
38 | CCc1nnc(Nc2cccc(C3CCN(C(C)=O)CC3)n2)s1 | 0.579%
39 | O=C(Nc1ccccc1F)N(CCO)Cc1ccsc1 | 2.05%
40 | COCc1cncc2c1CCN(C(=O)c1ccc(C)o1)C2 | 0.388%
41 | CC(=O)c1c(C)nn(CC(=O)N2CCCC2c2ccc(C(N)=O)s2)c1C (configuration not stated) | 1.16%
42 | O=C(c1cnccn1)N1CCN2C[C@H](OCc3ccccn3)C[C@H]2C1 | -0.746%

Row | Structure (SMILES) | cytotoxicity at 10 µM
43 | COCCC(=O)N1CCCC1c1nccnc1Nc1ncccn1 (configuration not stated) | -14.8%
44 | O=C(NC[C@H]1C[C@@H]2CCN1C[C@@H]2CN1CCCC1)c1ccco1 | -3.84%
45 | CC(=O)c1cccc(S(=O)(=O)NCc2cccnc2N(C)C)c1 | 4.24%
46 | COc1ccc(CNCC(C)Oc2ccccn2)cc1Br (configuration not stated) | -10.2%
47 | Cc1ccc(NC(=O)Cn2ncc(SCC(N)=O)c(Cl)c2=O)cc1 | -16.9%
48 | CO[C@H]1CN(C(=O)c2cc3ccccc3[nH]2)CC[C@H]1N | 11%
49 | CC(=O)Nc1ccc(-n2ccc3nc(N4CCCC4)ncc3c2=O)cc1 | 2.24%
50 | CCCN1CCCCCC1Cc1c(C(=O)NC)sc2ccccc12 (configuration not stated) | 8.53%
51 | CNC(=O)Cc1ccccc1NC(=O)C1CCN(C2CCCCC2)C1 (configuration not stated) | -0.355%
52 | CCc1nc(C(=O)N2CCN(CC)CC2)nn1-c1ccccc1Cl | 2.79%
53 | COc1ccc(-c2cc(C(=O)NCCCn3ccnc3C)n(C)n2)cc1 | -6.67%
54 | CN(C)Cc1cnc2n1CCN(C(=O)NCc1ccccc1)CC2 | -6.41%
55 | CC(C)C(NC(=O)c1ccc(Cl)cc1Cl)C(=O)Nc1cnn(C)c1 (configuration not stated) | -2.65%
56 | CS(=O)(=O)NCc1cn2c(n1)CN(Cc1cccnc1)CC2 | -103%
57 | NC(=O)C(NC(=O)COC1CCCCC1)c1ccccc1 (configuration not stated) | -4.65%
58 | NC(=O)C(NC(=O)c1cc(Cl)c[nH]1)c1ccccc1 (configuration not stated) | -0.589%
59 | Cc1nc(-c2nnc[nH]2)sc1C(=O)N1CCCC(C(F)(F)F)C1 (configuration not stated) | 7.59%
60 | Cc1ccc(-c2cc(C)nc(C3CCCN3S(C)(=O)=O)n2)cc1 (configuration not stated) | -8.27%
61 | CC(=O)Nc1nc2c(s1)CN(CC(=O)Nc1ccc(C)c(Cl)c1)CC2 | -6.17%
62 | COc1ccc(CNC(=O)NC2CCN(CC3CCCC3)CC2)cn1 | -8.01%
63 | CNC(=O)C1CCN(Cc2cc3c(cc2O)CCC3)CC1 | 4.83%

Row | Structure (SMILES) | cytotoxicity at 10 µM
64 | O=C(NCc1cnc2n1CCN(c1ncc(F)cn1)CC2)C1CCC1 | -0.881%
65 | CC(C)(C)C(=O)N1CCN(C(=O)Nc2cnn(CC(F)F)c2)CC1 | 9.62%
66 | O=C(CSc1nnc2n1N=CN(c1ccccc1)C2)c1ccccc1 | 9.11%
67 | CN(CC(=O)NC(N)=O)CC1(c2ccc(Br)cc2)CC1 | 0.913%
68 | CN(C(=O)Nc1nncs1)C1CCN(c2ccccc2Cl)C1=O (configuration not stated) | -7.04%
69 | CC(C)C(=O)N1CCC2(CCN2CC2CC2)C1 (configuration not stated) | 8.98%
70 | Cc1nonc1N1CCN(Cc2nc(CC3CC3)no2)CC1 | 9.34%
71 | CNc1cncc(C2CCCN2C(=O)Cn2ccnc2C)n1 (configuration not stated) | -4.31%
72 | CN(C)CCOCc1nnc2n1CCN(Cc1ccco1)CC2 | 2.19%
73 | CC(C)c1cc(C2CCN(C(=O)Cn3cnnn3)CC2)[nH]n1 | 8.04%
74 | O=C(NC1CCC1)[C@@H]1C[C@@H]2CCN(Cc3cccs3)C[C@@H]2O1 | 5.38%
75 | CC(C)[C@@H]1CN(Cc2ccccc2C#N)C[C@H]1N(C)C | -18.7%
76 | CCn1c(CC2CCN(C(=O)c3cc(CC(C)C)on3)CC2)n[nH]c1=O | -2.7%
77 | OC1(CNc2ccc(Br)cn2)CCOCC1 | 6.91%
78 | CCn1cc(CNc2ccc(N(C)CCOC)cn2)cn1 | -8.16%
79 | Cn1c(CN2CCN(CC3CC3)CC2)nnc1C1CCC1 | -26.7%
80 | N#Cc1cccnc1NCCNC(=O)N1CCCSCC1 | -10.8%
81 | OCC1(CCOc2ccccc2)CCN(c2ccc(Cl)cn2)CC1 | -43.4%
82 | CCNC(=O)[C@@H]1C[C@@H](NC(=O)Cc2ccncc2)CN1Cc1ccsc1 | -0.368%

From ChEMBL document CHEMBL4513216, “Probing the Open Global Health Chemical Diversity Library for Multistage-Active Starting Points for Next-Generation Antimalarials” (ACS Infect Dis, 2020)
